p-CIP stab down: p/CIP protein destabilization | hit rate 0.01% among 290,000 | F442A p/CIP-EGFP cells, EGFP fluorescence, 16 h | decrease of EGFP signal, % at 10 µM;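 active = EGFP signal decrease of at least 30% at 10 µM or well 3 SD below plate mean, unless failing retest; inactive = the rest, including hits failing retest or dose response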
Target sequence (Q05BA5 1-1403): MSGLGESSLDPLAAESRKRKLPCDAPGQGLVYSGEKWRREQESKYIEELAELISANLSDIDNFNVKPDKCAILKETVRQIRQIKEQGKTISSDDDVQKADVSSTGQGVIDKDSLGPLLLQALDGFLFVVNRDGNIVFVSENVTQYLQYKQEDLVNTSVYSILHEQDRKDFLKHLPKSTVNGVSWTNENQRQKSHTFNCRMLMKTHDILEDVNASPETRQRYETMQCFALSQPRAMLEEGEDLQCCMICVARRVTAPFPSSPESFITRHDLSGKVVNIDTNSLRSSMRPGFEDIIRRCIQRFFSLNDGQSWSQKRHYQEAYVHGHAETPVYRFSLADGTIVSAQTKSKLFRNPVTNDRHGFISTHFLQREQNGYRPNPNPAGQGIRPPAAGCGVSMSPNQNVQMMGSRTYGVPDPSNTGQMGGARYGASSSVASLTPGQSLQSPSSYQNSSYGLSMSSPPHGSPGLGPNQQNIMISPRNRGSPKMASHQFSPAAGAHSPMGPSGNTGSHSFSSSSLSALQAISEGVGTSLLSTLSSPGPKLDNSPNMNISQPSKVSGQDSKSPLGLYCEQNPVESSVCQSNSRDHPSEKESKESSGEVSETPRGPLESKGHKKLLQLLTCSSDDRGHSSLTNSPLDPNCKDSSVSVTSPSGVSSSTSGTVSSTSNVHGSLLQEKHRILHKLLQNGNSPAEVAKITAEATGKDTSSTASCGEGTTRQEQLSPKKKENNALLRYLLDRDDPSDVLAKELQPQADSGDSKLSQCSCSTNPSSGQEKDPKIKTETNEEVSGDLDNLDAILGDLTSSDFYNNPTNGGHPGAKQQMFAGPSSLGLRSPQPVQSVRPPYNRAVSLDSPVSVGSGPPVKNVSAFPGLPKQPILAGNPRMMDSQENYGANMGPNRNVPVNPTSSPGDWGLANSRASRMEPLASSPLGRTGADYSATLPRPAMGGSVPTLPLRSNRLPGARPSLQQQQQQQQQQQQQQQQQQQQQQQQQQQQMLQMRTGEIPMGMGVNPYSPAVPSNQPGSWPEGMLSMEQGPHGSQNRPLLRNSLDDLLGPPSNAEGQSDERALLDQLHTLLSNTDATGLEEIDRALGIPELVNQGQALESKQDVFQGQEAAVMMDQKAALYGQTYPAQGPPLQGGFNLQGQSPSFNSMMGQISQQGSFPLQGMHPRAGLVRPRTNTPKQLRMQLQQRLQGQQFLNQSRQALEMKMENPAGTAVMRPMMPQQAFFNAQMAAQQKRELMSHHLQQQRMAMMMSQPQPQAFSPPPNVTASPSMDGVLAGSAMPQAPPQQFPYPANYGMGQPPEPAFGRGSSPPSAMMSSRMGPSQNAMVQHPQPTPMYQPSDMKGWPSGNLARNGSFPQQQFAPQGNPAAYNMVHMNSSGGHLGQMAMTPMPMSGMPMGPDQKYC
Lipid droplet: modulators of hepatic lipid droplet formation | hit rate 0.4% among 240,000 | inhibition, % at 6.5 µM | AID 1656 | AML12 mouse hepatocytes, oleate lipid droplets, BODIPY imaging;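 active = lipid droplet intensity inhibited by at least 50%, with more than 500 cells counted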
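Assay system: AML12 mouse liver cells | Compound: 6.5 µM single-point dosing | Schedule: Overnight exposure | Technique: Fluorescence imaging, 20x objective, two fields per well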
Fh CTSL1 inh: cathepsin L1 inhibition, PFM18AAP counter-screen; inhibition, % at 5.96 µM; AID 1906; recombinant F. hepatica cathepsin L1, Z-Leu-Arg-MCA fluorescence; hit rate 0.49% among 300,000;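 active = inhibition above the mean of all tested compounds plus 3 SD, set per screening campaign, cut at about 17% in these data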
Arrestin-AP2 inh: blocks beta-arrestin peptide binding to AP2 adaptin. inhibition, % at 10 µM. FITC-arrestin peptide / GST-AP2 beads, flow cytometry; AP2 beta2 appendage carries R879A mutation. hit rate 0.31% among 340,000;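 active = inhibition above a set limit, near 3 SD of compounds lacking own fluorescence, cut at about 54% in these data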
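Test system: GST-tagged AP2 beta2-adaptin appendage (R879A) on 4 µm glutathione beads; also added: fluorescein-tagged arrestin peptide at 50 nM final; timing: 12 min plus 1 h, RT; signal: flow cytometry, FL1 (488/535 nm); read-out: percent drop in bead-associated FITC signal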
Hits are given with their value. A selection: hits, their analogues and other compounds. The true share with any hit is near 1%.

`C=CC[C@@H](CC(=O)N(CCO)Cc1ccccc1)C(=O)N[C@@H](COC(=O)[C@@H](CC=C)Cc1ccc(F)cc1)Cc1ccccc1` gave Arrestin-AP2 inh inactive.
`COc1cccc(/C=N/N2CCN(C3c4ccccc4-c4ccccc43)CC2)c1O` gave p-CIP stab down inactive, Lipid droplet 57.3, Fh CTSL1 inh inactive and Arrestin-AP2 inh inactive.
`Cc1nnc(SCC(=O)Nc2ccc(C(N)=O)cc2)n1-c1ccccc1` gave p-CIP stab down inactive, Lipid droplet inactive, Fh CTSL1 inh inactive and Arrestin-AP2 inh inactive.
For COc1ccc(N2CCN(C(=O)c3ccccc3NS(=O)(=O)c3ccc(C)cc3)CC2)cc1 the results were p-CIP stab down inactive, Lipid droplet inactive and Arrestin-AP2 inh inactive.
CN(C)C(=O)c1cc(C(=O)c2ccc(F)cc2F)c[nH]1 was read as p-CIP stab down inactive, Lipid droplet inactive, Fh CTSL1 inh inactive and Arrestin-AP2 inh inactive.
Screening CCCC(=O)Nc1sc2c(c1C#N)CC(C)(C)NC2(C)C returned p-CIP stab down inactive, Lipid droplet inactive, Fh CTSL1 inh inactive and Arrestin-AP2 inh inactive.
For COCCCNC(=O)c1ccccc1Oc1ccccc1 the results were p-CIP stab down inactive, Fh CTSL1 inh inactive and Arrestin-AP2 inh inactive.
For N/C(=N\OC(=O)c1ccc(Cl)c(Cl)c1)c1cccnc1 the results were p-CIP stab down inactive, Lipid droplet inactive, Fh CTSL1 inh inactive and Arrestin-AP2 inh inactive.
Screening CC(C)Oc1ccc(Br)cc1/C=N\NC(N)=S returned p-CIP stab down inactive, Lipid droplet inactive, Fh CTSL1 inh 47 and Arrestin-AP2 inh inactive.
`CCOc1ccc(CCNC(=O)CCc2nc(-c3ccc(C)cc3)no2)cc1OCC` gave p-CIP stab down inactive, Fh CTSL1 inh inactive and Arrestin-AP2 inh inactive.
O=C(Cn1cc(/C=N/NC(=O)c2cccc3ccccc23)c2ccccc21)Nc1ccc(F)cc1 was read as p-CIP stab down inactive, Lipid droplet inactive, Fh CTSL1 inh inactive and Arrestin-AP2 inh inactive.
COc1cccc(C(=O)NC(=S)Nc2ccccc2N2CCCC2)c1 was read as p-CIP stab down inactive, Lipid droplet inactive, Fh CTSL1 inh 23 and Arrestin-AP2 inh inactive.
`Cc1cccc(NC(=O)Nc2cccnc2)c1C` gave p-CIP stab down inactive, Lipid droplet inactive and Arrestin-AP2 inh inactive.
For Cc1ccc2c(c1)Oc1ccc(NC(=O)CCl)cc1C(=O)N2 the results were p-CIP stab down inactive, Lipid droplet inactive, Fh CTSL1 inh 52 and Arrestin-AP2 inh inactive.
For Cc1cc(C(=O)c2ccccc2)c(NC(=O)CCl)s1 the results were p-CIP stab down inactive, Lipid droplet inactive, Fh CTSL1 inh 17.9 and Arrestin-AP2 inh inactive.
Cc1cc(/C=N/NC(N)=S)c(C)n1-c1ccc(Cl)cc1 was read as p-CIP stab down inactive, Lipid droplet inactive, Fh CTSL1 inh 17 and Arrestin-AP2 inh inactive.
Cc1ccc2nc(NCCNC(=O)c3ccccc3)c(C#N)cc2c1 was read as p-CIP stab down inactive, Lipid droplet inactive, Fh CTSL1 inh 38.5 and Arrestin-AP2 inh inactive.
CN(C)/C=C1\C(=O)N(c2ccc(Cl)c(Cl)c2)CS1(=O)=O was read as p-CIP stab down inactive, Lipid droplet inactive, Fh CTSL1 inh inactive and Arrestin-AP2 inh inactive.
For CC(=O)O[C@H]1C(=O)[C@@]2(C)[C@H]([C@H](OC(=O)c3ccccc3)[C@]3(O)C[C@H](OC(=O)[C@H](O)[C@@H](NC(=O)c4ccccc4)c4ccccc4)C(C)=C1C3(C)C)[C@]1(OC(C)=O)CO[C@@H]1C[C@@H]2O the results were Fh CTSL1 inh 19 and Arrestin-AP2 inh inactive.
Screening CCCC(=O)Nc1nc2c(s1)COc1ccccc1-2 returned p-CIP stab down inactive, Lipid droplet inactive, Fh CTSL1 inh inactive and Arrestin-AP2 inh inactive.
For N#Cc1c(N)sc(=S)c2c1CCN(Cc1ccccc1)C2 the results were p-CIP stab down inactive, Lipid droplet inactive and Fh CTSL1 inh 109.
Screening Cc1ccc(NCc2ccc(O)c3ncccc23)cc1C returned p-CIP stab down inactive, Lipid droplet inactive, Fh CTSL1 inh inactive and Arrestin-AP2 inh inactive.
Cc1c(NC(=O)c2cccc(S(=O)(=O)N(C)c3ccccc3)c2)c(=O)n(-c2ccccc2)n1C was read as Arrestin-AP2 inh inactive.
Screening CCCN1CCC(=O)N([C@H](CSc2ccc(C)cc2)Cc2ccccc2)CC1 returned p-CIP stab down inactive and Arrestin-AP2 inh inactive.
`COc1ccc(NC(=O)N2CCCC(CCC(=O)N(C)CCc3ccccn3)C2)cc1` (stereo not drawn) gave p-CIP stab down inactive, Lipid droplet inactive, Fh CTSL1 inh 70 and Arrestin-AP2 inh inactive.
For O=C(NNc1c2ccccc2nc2ccccc12)c1ccccc1Cl the results were p-CIP stab down inactive, Lipid droplet inactive, Fh CTSL1 inh 18.4 and Arrestin-AP2 inh inactive.
For Cc1nc(N2CCN(c3ccccn3)CC2)c2c(C)c(C(=O)Nc3c(C)cc(Br)cc3C)sc2n1 the results were p-CIP stab down inactive, Lipid droplet inactive, Fh CTSL1 inh 19 and Arrestin-AP2 inh inactive.
For NC(=S)N/N=C/c1ccc(Br)o1 the results were p-CIP stab down inactive, Lipid droplet inactive, Fh CTSL1 inh 17.3 and Arrestin-AP2 inh inactive.
For CC(Sc1nnnn1-c1ccccc1)C(=O)Nc1ccc(N2CCN(C)CC2)cc1 (stereo not drawn) the results were p-CIP stab down inactive, Lipid droplet inactive, Fh CTSL1 inh inactive and Arrestin-AP2 inh inactive.
Screening OC1(c2ccccc2)CCN(Cc2ccccc2)C2CCCCC21 (stereo not drawn) returned p-CIP stab down inactive, Lipid droplet inactive, Fh CTSL1 inh inactive and Arrestin-AP2 inh inactive.
For COc1ccc(C2NN=C(c3c[nH]c4ccccc34)C2O)cc1 (stereo not drawn) the results were p-CIP stab down inactive, Fh CTSL1 inh inactive and Arrestin-AP2 inh inactive.
`CCS(=O)(=O)c1nc(S(=O)(=O)c2ccc(C)cc2)c(N2CCCC2)s1` gave p-CIP stab down inactive, Lipid droplet inactive, Fh CTSL1 inh inactive and Arrestin-AP2 inh inactive.
`COc1cc(/C=N/NC(=O)CNC(=O)c2ccco2)ccc1O` gave p-CIP stab down inactive, Lipid droplet inactive, Fh CTSL1 inh 28.5 and Arrestin-AP2 inh inactive.
O=C(Nc1ccccc1Cl)c1ccccc1Cl was read as p-CIP stab down inactive, Fh CTSL1 inh inactive and Arrestin-AP2 inh inactive.
CCn1cc(C(=O)N[C@H](C(=O)O)C(C)C)c(=O)c2cc3c(cc21)OCO3 was read as p-CIP stab down inactive, Lipid droplet inactive, Fh CTSL1 inh inactive and Arrestin-AP2 inh inactive.
For NC(=S)N/N=C/c1cc([N+](=O)[O-])ccc1OCCOc1ccccc1 the results were p-CIP stab down inactive, Lipid droplet inactive, Fh CTSL1 inh 81.0 and Arrestin-AP2 inh inactive.
`COc1ccc(N(CC(=O)Nc2ccc(C)c(C)c2)S(=O)(=O)c2c(C)noc2C)cc1` gave p-CIP stab down inactive, Lipid droplet inactive, Fh CTSL1 inh inactive and Arrestin-AP2 inh inactive.
CC(O)[C@H](NC(=O)C1(c2ccccc2)CCN(C(=O)OC(C)(C)C)CC1)C(=O)O (stereo partly drawn) was read as p-CIP stab down inactive, Fh CTSL1 inh 30 and Arrestin-AP2 inh inactive.
Screening COc1ccc(-c2[nH]ncc2-c2ccc(Cl)cc2)c(O)c1 returned p-CIP stab down inactive, Lipid droplet inactive, Fh CTSL1 inh 17.3 and Arrestin-AP2 inh inactive.
CCOc1ccccc1CNC(=O)Cn1c(=O)oc2ccccc21 was read as p-CIP stab down inactive, Fh CTSL1 inh 20 and Arrestin-AP2 inh inactive.
